Results published in ChEMBL document CHEMBL4725498, “Synthesis and Biological Evaluations of Electrophilic Steroids Inspired by the Taccalonolides” (ACS Med Chem Lett, 2020).
Activity calls are given as the source filed them. The calls are words filed in the database; no cut-off is given here.

Columns and labels:
HeLa [1] = experiment: Cytotoxicity against human HeLa cells assessed as reduction in cell viability measured after 48 hrs by sulforhodamine B assay; type: functional; conditions: read-out: LC50 (the source's name)
In short: (§1)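 HeLa cells exposed to compound for 48 h, then growth measured by sulforhodamine B (SRB) staining. GI50 (50% growth inhibition), TGI (total growth inhibition) and LC50 (50% cytotoxicity) were read from concentration–response data. Values are average ± SEM, n = 3–5.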

HeLa [2] = experiment: Antiproliferative activity against human HeLa cells assessed as growth inhibition measured after 48 hrs by sulforhodamine B assay; type: functional; in short: as §1
HCC1937 = experiment: Cytotoxicity against human HCC1937 cells assessed as reduction in cell viability measured after 48 hrs by sulforhodamine B assay; type: functional; conditions: read-out: LC50 (the source's name)
In short: (§2)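 Breast lines were tested in a 48 h SRB assay: four molecularly diverse triple-negative lines plus nontumorigenic MCF 10A, with MCF 10A tested up to 50 μM. LC50 values came from concentration–response curves. Complete cytotoxicity was taken as the concentration giving full cell kill after 48 h incubation.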

MDA-MB-231 = experiment: Cytotoxicity against human MDA-MB-231 cells assessed as reduction in cell viability measured after 48 hrs by sulforhodamine B assay; type: functional; in short: as §2
BT-549 = experiment: Cytotoxicity against human BT-549 cells assessed as reduction in cell viability measured after 48 hrs by sulforhodamine B assay; type: functional; conditions: read-out: LC50 (the source's name); in short: as §2
MDA-MB-453 = experiment: Cytotoxicity against human MDA-MB-453 cells assessed as reduction in cell viability measured after 48 hrs by sulforhodamine B assay; type: functional; in short: as §2
[3] = Selectivity index, ratio of LC50 for human HeLa cells to LC50 for human HCC1937 cells measured after 48 hrs by sulforhodamine B assay; type: functional
Sus scrofa = organism: Sus scrofa; experiment: Inhibition of porcine brain tubulin polymerization assessed as reduction in rate and extent of tubulin polymerization at 20 uM by turbidimetric assay
In short: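 Purified porcine brain tubulin (20 μM) was incubated with 20 μM compound or DMSO vehicle. Polymerization was monitored turbidimetrically after shift to 37 °C.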

SK-OV-3 [4] = experiment: Antiproliferative activity against human SKOV3 cells assessed as reduction in cell growth at 0.01 to 10 uM incubated for 48 hrs by SRB assay; type: functional, cell-based; conditions: dose microM 0.01-10, time 48.0 hrs
SK-OV-3 [5] = experiment: Antiproliferative activity against human SKOV3-M6/6 cells assessed as reduction in cell growth at 0.01 to 10 uM incubated for 48 hrs by SRB assay; type: functional, cell-based; conditions: dose microM 0.01-10, time 48.0 hrs
OVCAR-5 = experiment: Antiproliferative activity against human OVCAR-5 cells assessed as reduction in cell growth at 0.01 to 10 uM incubated for 48 hrs by SRB assay; type: functional, cell-based; conditions: dose microM 0.01-10, time 48.0 hrs
ES2 = experiment: Antiproliferative activity against human ES-2 cells assessed as reduction in cell growth at 0.01 to 10 uM incubated for 48 hrs by SRB assay; type: functional, cell-based; conditions: dose microM 0.01-10, time 48.0 hrs

SMILES	CC50 (HeLa [1]) [nM]	GI50 (HeLa [2]) [nM]	TGI (HeLa [2]) [nM]	further results
C[C@]12CCC(=O)C[C@@H]1CC[C@@H]1[C@@H]2CC[C@]2(C)C(=O)C=C[C@@H]12	1270	380	750	
C[C@]12CCC(=O)C[C@@H]1CC[C@H]1[C@@H]3[C@@H]4O[C@@H]4C(=O)[C@@]3(C)CC[C@@H]12	1900	1000	1400	CC50 (HCC1937): 700 nM; LC50 (concentration killing 50% of cells) (MDA-MB-231): 1230 nM; CC50 (BT-549): 1340 nM; LC50 (concentration killing 50% of cells) (MDA-MB-453): 1010 nM; RatioLC50 [3]: 2
Cc1ccc(S(=O)(=O)N2[C@@H]3C[C@@]4(C)[C@@H](CC[C@H]5[C@@H]6[C@@H]7O[C@@H]7C(=O)[C@@]6(C)CC[C@@H]54)C[C@@H]32)cc1 (stereo partly specified)	660	450	540	CC50 (HCC1937): 760 nM; LC50 (concentration killing 50% of cells) (MDA-MB-231): 470 nM; CC50 (BT-549): 260 nM; inhibition (Sus scrofa): inactive; LC50 (concentration killing 50% of cells) (MDA-MB-453): 350 nM
C[C@]12CC=CC[C@@H]1C(=O)C[C@@H]1[C@@H]2CC[C@]2(C)C(=O)C=C[C@@H]12	1290	760	980	
C[C@]12C[C@H]3O[C@H]3C[C@@H]1CC[C@@H]1[C@@H]2CC[C@]2(C)[C@@H]3O[C@@H]3C[C@@H]12	> 50000	> 50000	> 50000	
C[C@]12CC=CC[C@@H]1[C@@H](O)C[C@H]1[C@@H]3[C@@H]4O[C@@H]4C(=O)[C@@]3(C)CC[C@@H]12	1320	710	930	
C[C@]12C[C@H]3O[C@H]3C[C@@H]1[C@@H](O)C[C@H]1[C@@H]3[C@@H]4O[C@@H]4C(=O)[C@@]3(C)CC[C@@H]12	3290	2010	2500	
CO[C@@H]1CC(=O)[C@@]2(C)CC[C@H]3[C@@H](C[C@H](O)[C@H]4C[C@@H]5O[C@@H]5C[C@@]43C)[C@H]12	> 50000	> 50000	> 50000	
C[C@]12C[C@H]3O[C@H]3C[C@@H]1[C@@H](O)C[C@@H]1[C@@H]2CC[C@]2(C)C(=O)C=C[C@@H]12	2370	1180	1620	inhibition (Sus scrofa): Active
C[C@]12CC[C@H]3[C@@H](CC[C@H]4C[C@@H]5O[C@@H]5C[C@@]43C)[C@@H]1[C@H](O)[C@H]1O[C@H]12	> 50000	> 50000	> 50000	
CO[C@@H]1CC(=O)[C@@]2(C)CC[C@H]3[C@@H](CC(=O)[C@H]4CC=CC[C@@]43C)[C@H]12	> 50000	19400	35500	
CO[C@@H]1CC(=O)[C@@]2(C)CC[C@H]3[C@@H](C[C@H](O)[C@H]4CC=CC[C@@]43C)[C@H]12	48100	17500	30100	
C[C@]12C[C@@H]3N[C@@H]3C[C@@H]1CC[C@H]1[C@@H]3[C@@H]4O[C@@H]4C(=O)[C@@]3(C)CC[C@@H]12	1420	470	750	
C[C@]12CC=CC[C@@H]1CC[C@H]1[C@@H]3[C@@H]4O[C@@H]4C(=O)[C@@]3(C)CC[C@@H]12	1480	700	1000	
C[C@]12C[C@H]3O[C@H]3C[C@@H]1CC[C@@H]1[C@@H]2CC[C@]2(C)C(=O)CC[C@@H]12	43400	19200	29800	
CC(=O)O[C@H]1[C@H]2[C@H]([C@@H]3[C@@H](O)[C@@H]4[C@H]([C@H](C)[C@H]5O[C@]56OC(=O)[C@@](C)(O)[C@]46C)[C@@]3(C)[C@H]1OC(C)=O)[C@@H](O)C(=O)[C@H]1C[C@@H]3O[C@@H]3[C@H](OC(C)=O)[C@]21C				Activity (SK-OV-3 [4]): Active; Activity (SK-OV-3 [5]): Active; Activity (OVCAR-5): Active; Activity (ES2): Active
C[C@]12C[C@H]3O[C@H]3C[C@@H]1CC[C@@H]1[C@@H]2CC[C@]2(C)C(=O)C=C[C@@H]12	860	310	510	CC50 (HCC1937): 1780 nM; CC50 (MDA-MB-231; read-out: LC50 (the source's name)): 1580 nM; CC50 (BT-549): 450 nM; inhibition (Sus scrofa): Active
C[C@]12CC=CC[C@@H]1[C@@H](O)C[C@@H]1[C@@H]2CC[C@]2(C)C(=O)C=C[C@@H]12	700	277	410	
C[C@]12C[C@H]3O[C@H]3C[C@@H]1C(=O)C[C@H]1[C@@H]3[C@@H]4O[C@@H]4C(=O)[C@@]3(C)CC[C@@H]12	3700	2060	2660	
CC(C)(C)OC(=O)N1[C@@H]2C[C@@]3(C)[C@@H](CC[C@H]4[C@@H]5[C@@H]6O[C@@H]6C(=O)[C@@]5(C)CC[C@@H]43)C[C@@H]21	730	640	680	
C[C@]12C[C@H]3O[C@H]3C[C@@H]1C(=O)C[C@@H]1[C@@H]2CC[C@]2(C)C(=O)C=C[C@@H]12	2040	760	1280	inhibition (Sus scrofa): Active
C[C@]12CC[C@H](O)C[C@@H]1CC[C@@H]1[C@@H]2CC[C@]2(C)C(=O)C=C[C@@H]12	1180	420	770	
CO[C@@H]1CC(=O)[C@@]2(C)CC[C@H]3[C@@H](CC(=O)[C@H]4C[C@@H]5O[C@@H]5C[C@@]43C)[C@H]12	> 50000	> 50000	> 50000	
C[C@]12C[C@H]3O[C@H]3C[C@@H]1CC[C@@H]1[C@@H]2CC[C@]2(C)C=CC(=O)[C@@H]12	18200	9200	12800	
C[C@]12CC[C@H](O)C[C@@H]1CC[C@H]1[C@@H]3[C@@H]4O[C@@H]4C(=O)[C@@]3(C)CC[C@@H]12	2200	1300	1800	CC50 (HCC1937): 820 nM; LC50 (concentration killing 50% of cells) (MDA-MB-231): 1400 nM; CC50 (BT-549): 1430 nM; LC50 (concentration killing 50% of cells) (MDA-MB-453): 1080 nM; RatioLC50 [3]: 2
C[C@]12C[C@H]3O[C@H]3C[C@@H]1CC[C@H]1[C@@H]3[C@@H]4O[C@@H]4C(=O)O[C@@]3(C)CC[C@@H]12	> 50000	28200	> 50000	
C[C@]12CC=CC[C@@H]1C(=O)C[C@H]1[C@@H]3[C@@H]4O[C@@H]4C(=O)[C@@]3(C)CC[C@@H]12	1570	820	1090	
C[C@]12C[C@H]3O[C@H]3C[C@@H]1CC[C@@H]1[C@@H]2CC[C@]2(C)[C@@H]3O[C@@H]3C(=O)[C@@H]12	> 50000	34700	> 50000	
